Measurements taken from PubChem BioAssay.
Activity calls are given as the source filed them. Cut-off read from the data, not from the text of the source, unless noted: active = inhibition above about 30%; inactive = the rest.

Tests used:
[1] = HUVEC growth inhibition – cell-based, human, primary screen (AID 575;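 active = viability at or below 30% in both replicate assays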;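 note: 100% = median of untreated cell wells with 0.1% DMSO on each plate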); details: HUVEC proliferation, CellTiter-Glo luminescence, 72 h; at 10 µM; stronger effect = lower value
Method in brief: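 material = primary HUVEC, no more than 12 passages | input = 1250 cells per well | controls = vehicle and MePR control wells | measured by = CTG luminescence | times = 72 h compound incubation | format = collagen-coated 384-well format | read-out = % viability vs DMSO wells | doses = single 10 µM dose, 0.1% DMSO, from 5x medium stock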

[2] = H69AR cell proliferation blockers – human, duplicate replicates, primary screen (AID 580;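 active = viability at or under a set limit in both replicates, limit being median viability minus 3 SD, cut at about 48% in these data, passing the limit was not always enough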;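 note: 100% = mean luminescence of untreated wells and 0% = no signal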); details: H69AR lung tumor cells viability, ATP luminescence, 72 h; at 10 µM; stronger effect = lower value
[3] = MRP1 drug-resistance reversers in H69AR cells – cell-based, doxorubicin co-treatment, pilot screen (AID 601;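 active = viability loss from added drug above about 55%, and viability with drug at most 40%, in both replicates, limit read from the data, passing the limit was not always enough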); details: CellTiter-Glo, 72 h, at 10 µM; for differential viability (reversal): stronger effect = higher value
[4] = yeast transport mutant growth inhibition pilot in 384-well plates, post-Golgi transport modulator project (AID 636; in the data active = inhibition above about 31%); details: absorbance 615 nm, about 18 h, stronger effect = higher value
[5] = growth suppression of yeast trafficking mutant, preliminary HTS, modulators of trafficking downstream of Golgi apparatus project, 1536-format plate, OD 615 nm (AID 637); details: yeast transport mutant growth, absorbance 615 nm, 18 h; stronger effect = higher value
[6] = H69AR cells + 2 uM doxorubicin, measured here: viability with 2 uM doxorubicin, stronger effect = lower value
[7] = H69AR cells, compound alone cytotoxicity

Structure (SMILES) | viability [1] | viability [2] | differential viability (reversal) ([3]; H69AR cells + 2 uM doxorubicin) | viability [3, 6] [%] | viability [3, 7] [%] | inhibition [4] | inhibition [5]
CCN1CCN(Cc2c(C)[nH]c3ccc(OC)cc3c2=O)CC1 | 96.8% (inactive) | 93.5% (inactive) | 4.75% (inactive) | 88.8 | 93.5 | -2.73% (inactive) | 4.44% (inactive)
O=C(CNC(=O)c1cccs1)NCCN1CCN(c2ccccc2F)CC1 | 101% (inactive) | 89.3% (inactive) | 12.1% (inactive) | 77.2 | 89.3 | -3.95% (inactive) | 2.54% (inactive)
CCOC(=O)Cc1nnc(NC(=O)CSc2nnc3c4ccccc4n(C(C)C)c3n2)s1 | 83.9% (inactive) | 75.6% (inactive) | 0.7% (inactive) | 74.9 | 75.6 | -0.91% (inactive) | -1.43% (inactive)
COc1ccccc1CC(=O)NCc1ccc2c(c1)OCO2 | 106% (inactive) | 93.5% (inactive) | 9.18% (inactive) | 84.3 | 93.5 | -7.2% (inactive) | 6.19% (inactive)
CC1=C(C#N)C(c2ccc3ncccc3c2)C(C#N)=C(C)N1 | 86.2% (inactive) | 97% (inactive) | -1.7% (inactive) | 98.7 | 97 | -4.74% (inactive) | 0% (inactive)
CN(CCCC(=O)Nc1ccncc1)S(=O)(=O)c1ccc(Cl)cc1 | 56.2% (inactive) | 89% (inactive) | -14.6% (inactive) | 104 | 89 | 0.65% (inactive) | -5.87% (inactive)
Nc1nc(SCCOc2ccccc2)n[nH]1 | 94.1% (inactive) | 97% (inactive) | 6.12% (inactive) | 90.8 | 97 | -5.19% (inactive) | -5.24% (inactive)
Cn1c(Cc2cccs2)nnc1SCC(=O)N1CCc2ccccc21 | 94.1% (inactive) | 84.3% (inactive) | -9.72% (inactive) | 94 | 84.3 | -0.66% (inactive) | -8.1% (inactive)
Nc1nc(-c2ccc(Cl)cc2)nn1C(=O)c1cccnc1 | 98.2% (inactive) | 96.4% (inactive) | 0.94% (inactive) | 95.5 | 96.4 | 0.13% (inactive) | 4.29% (inactive)
C1=CC2CC1CC2CN1CCN(c2ccccc2)CC1 (stereo unspecified) | 97.7% (inactive) | 91.8% (inactive) | -2.94% (inactive) | 94.8 | 91.8 | 1.45% (inactive) | -1.27% (inactive)
COC(=O)CSC1=C(C#N)C(c2ccccc2)CC(=O)N1 (stereo unspecified) | 71.7% (inactive) | 23.4% (active) | -48.4% (inactive) | 71.7 | 23.4 | -6% (inactive) | 6.19% (inactive)
COC(=O)c1ccc(CN(c2ccccc2OC)S(=O)(=O)c2cccs2)o1 | 98.8% (inactive) | 86.2% (inactive) | -15.4% (inactive) | 102 | 86.2 | -6.88% (inactive) | -7.14% (inactive)
Cn1c(=O)[nH]c(=O)c2c1nc(NC1CCCCC1)n2CC(=O)NC1CCCCC1 | 99.5% (inactive) | 94.7% (inactive) | 14.6% (inactive) | 80.1 | 94.7 | -7.6% (inactive) | 5.87% (inactive)
